Data published in ChEMBL document CHEMBL5143666, “Insights into the anticancer activity of chiral alkylidene-β-lactams and alkylidene-γ-lactams: Synthesis and biological investigation” (Bioorg Med Chem, 2022).
Activity calls are given as the source filed them. The rule behind the calls is not given here.

What was measured:
OE19 [1] = experiment: Cytotoxicity against human OE19 cells after 48 hrs by MTT assay; type: functional, cell-based; conditions: OE19, 48 h
Method in brief: (§1)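 Cells seeded at 1×10^5 per well, attached overnight, then exposed to serial dilutions from 10 mM DMSO stocks (vehicle control 1% DMSO) for 48 or 72 h; triplicate wells. MTT 0.5 mg/mL, 4 h at 37 °C; formazan dissolved in acid isopropanol, absorbance read. IC50 from sigmoidal variable-slope fit of % metabolic activity vs log concentration; ≥2 independent experiments.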

A-375 [2] = experiment: Cytotoxicity against human A375 cells after 48 hrs by MTT assay; type: functional, cell-based; conditions: A-375, 48 h; method in brief: as §1
OE19 [3] = experiment: Cytotoxicity against human OE19 cells after 72 hrs by MTT assay; type: functional, cell-based; conditions: OE19, 72 h; method in brief: as §1
[4] = biological target: Matrix metalloproteinase-9 (Homo sapiens) (UniProt P14780); experiment: Inhibition of MMP9 in human HT-1080 cells at 10 uM by gelatin zymography; type: cell-based
NCI-H1299 = experiment: Cytotoxicity against human H1299 cells after 48 hrs by MTT assay; type: functional, cell-based; conditions: NCI-H1299, 48 h; method in brief: as §1
HT-1080 = experiment: Cytotoxicity against human HT-1080 cells after 48 hrs by MTT assay; type: functional, cell-based; conditions: HT-1080, 48 h; method in brief: as §1
A-375 [5] = experiment: Induction of cell cycle arrest in human A375 assessed as number of cells at G2/M phase at 10 uM after 48 hrs by flow cytometry (reference value: 5.17 +/- 0.75 %); type: functional
A-375 [6] = experiment: Induction of apoptosis in human A375 cells assessed as late apoptotic cells at 10 uM after 48 hrs by annexin-v and PI staining based flow cytometry analysis (reference value: 1.83 +/- 0.41%); type: functional
A-375 [7] = experiment: Effect on reactive oxygen production in human A375 cells assessed as decrease in peroxide level at 10 uM after 48 hrs by DCFH2-DA staining based spectrophotometry; type: functional, cell-based
Method in brief: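 A375 cells (5×10^5) attached overnight, exposed at 5 or 10 μM for 8 or 48 h. Intracellular peroxides measured with 5 μM DCFH2-DA, 45 min at 37 °C in the dark; after washing, fluorescence read at ex 485 / em 528 nm. Mean ± SD of two independent experiments in duplicate.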

A-375 [8] = experiment: Induction of apoptosis in human A375 cells assessed as viable cells at 10 uM after 48 hrs by annexin-v and PI staining based flow cytometry analysis (reference value: 93.63 +/- 1.37%); type: functional; conditions: read-out: Activity
A-375 [9] = experiment: Induction of apoptosis in human A375 assessed as formation of bleb at 5 to 10 uM after 48 hrs by May-Grunwald- Giemsa staining based optical microscopic analysis; type: functional, cell-based; conditions: dose 5-10 µM
Method in brief: (§2)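 A375 cells exposed to 5 or 10 μM for 48 h, stained with May-Grünwald Giemsa and examined by optical microscopy at 50x. Representative images taken at random for each condition.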

A-375 [10] = experiment: Induction of cell cycle arrest in human A375 assessed as number of cells at G1 phase at 5 uM after 48 hrs by flow cytometry (reference value: 83.5 +/- 1.87 %); type: functional
A-375 [11] = experiment: Induction of apoptosis in human A375 cells assessed as necrotic cells at 10 uM after 48 hrs by annexin-v and PI staining based flow cytometry analysis (reference value: 1.17 +/- 0.41%); type: functional
A-375 [12] = experiment: Induction of apoptosis in human A375 assessed as loss of cell integrity at 5 to 10 uM after 48 hrs by May-Grunwald- Giemsa staining based optical microscopic analysis; type: functional; conditions: dose 5-10 µM; method in brief: as §2
A-375 [13] = experiment: Induction of cell cycle arrest in human A375 assessed as number of cells at S phase at 10 uM after 48 hrs by flow cytometry (reference value: 11.33 +/- 1.86 %)
A-375 [14] = experiment: Induction of cell cycle arrest in human A375 assessed as number of cells at G1 phase at 10 uM after 48 hrs by flow cytometry (reference value: 83.5 +/- 1.87 %); type: functional
A-375 [15] = experiment: Induction of cell cycle arrest in human A375 assessed as number of cells at G2/M phase at 5 uM after 48 hrs by flow cytometry (reference value: 5.17 +/- 0.75 %); type: functional
A-375 [16] = experiment: Induction of cell cycle arrest in human A375 assessed as number of cells at S phase at 5 uM after 48 hrs by flow cytometry (reference value: 11.33 +/- 1.86 %); type: functional

Chain of Matrix metalloproteinase-9 (Homo sapiens) (P14780 whole entry): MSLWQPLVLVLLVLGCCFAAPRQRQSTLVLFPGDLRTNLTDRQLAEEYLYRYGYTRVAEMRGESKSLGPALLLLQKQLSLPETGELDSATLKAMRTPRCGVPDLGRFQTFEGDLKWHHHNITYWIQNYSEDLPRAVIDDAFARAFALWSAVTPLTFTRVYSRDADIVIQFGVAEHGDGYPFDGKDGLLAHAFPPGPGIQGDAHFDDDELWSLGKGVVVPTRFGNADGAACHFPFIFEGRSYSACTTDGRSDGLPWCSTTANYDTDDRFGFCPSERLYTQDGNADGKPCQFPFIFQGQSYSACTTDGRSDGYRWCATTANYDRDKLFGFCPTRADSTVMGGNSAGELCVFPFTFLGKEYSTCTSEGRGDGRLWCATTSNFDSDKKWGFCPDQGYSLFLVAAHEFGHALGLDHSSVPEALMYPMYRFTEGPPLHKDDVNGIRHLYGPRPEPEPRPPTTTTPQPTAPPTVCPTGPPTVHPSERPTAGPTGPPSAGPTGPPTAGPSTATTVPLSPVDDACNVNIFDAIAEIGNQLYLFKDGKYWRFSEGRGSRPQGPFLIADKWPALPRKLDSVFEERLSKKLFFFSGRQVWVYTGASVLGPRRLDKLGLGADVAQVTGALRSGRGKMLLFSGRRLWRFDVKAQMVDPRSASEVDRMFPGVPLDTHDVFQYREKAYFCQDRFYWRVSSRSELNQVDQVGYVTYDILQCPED

inhibition [4] | Compound | IC50 (OE19 [1]) | IC50 (A-375 [2]) | IC50 (NCI-H1299) | IC50 (HT-1080) | other results
 | CC1(C)[C@H](C(=O)OC(c2ccccc2)c2ccccc2)N2C(=O)/C(=C/C(=O)c3ccc([N+](=O)[O-])cc3)[C@H]2S1(=O)=O | 95.5 µM | 76.7 µM |  |  | 
Active | CC1(C)S[C@@H]2/C(=C\C(=O)c3ccccc3)C(=O)N2[C@H]1C(=O)OC(c1ccccc1)c1ccccc1 | 12.8 µM | 22.8 µM | 39 µM | 21.1 µM | IC50 (OE19 [3]): 8.6 µM
 | CC1(C)S[C@@H]2/C(=C\C(=O)c3cc(F)cc(F)c3)C(=O)N2[C@H]1C(=O)OC(c1ccccc1)c1ccccc1 | 17.6 µM | 19.1 µM |  |  | 
 | CC1(C)[C@H](C(=O)OC(c2ccccc2)c2ccccc2)N2C(=O)/C(=C/C(=O)c3ccc([N+](=O)[O-])cc3)[C@H]2[S+]1[O-] (some centres undefined) | 92.4 µM | 48.2 µM |  |  | 
61.4% | CC1(C)S[C@@H]2C/C(=C\C(=O)c3ccccc3)C(=O)N2[C@H]1C(=O)OC(c1ccccc1)c1ccccc1 | 73.3 µM | > 100 µM |  |  | 
 | CC(=O)/C=C1\C[C@H]2SC(C)(C)[C@H](C(=O)OC(c3ccccc3)c3ccccc3)N2C1=O | > 100 µM | > 100 µM | > 100 µM | > 100 µM | 
Active | CC1(C)S[C@@H]2/C(=C\C(=O)OCc3ccccc3)C(=O)N2[C@H]1C(=O)OC(c1ccccc1)c1ccccc1 | 8.2 µM | 7.1 µM | 9.4 µM | 11.7 µM | Activity (A-375 [5]): 12%; IC50 (OE19 [3]): 4.6 µM; Activity (A-375 [6]): 13%; Activity (A-375 [7]): Active; viability at 10 µM (A-375 [8]): 56.2%; Activity (A-375 [9]): Active; Activity (A-375 [10]): 71.25%; Activity (A-375 [11]): 24%; Activity (A-375 [12]): Active; Activity (A-375 [13]): 29.67%; Activity (A-375 [14]): 58.33%; Activity (A-375 [15]): 8.75%; Activity (A-375 [16]): 19.5%
 | CC(=O)/C=C1/C(=O)N2[C@@H]1SC(C)(C)[C@@H]2C(=O)OC(c1ccccc1)c1ccccc1 | 51.9 µM | 63 µM | 24.2 µM | 20.8 µM | 
 | CC1(C)S[C@@H]2/C(=C\C(=O)c3ccc(Cl)cc3)C(=O)N2[C@H]1C(=O)OC(c1ccccc1)c1ccccc1 | 14.6 µM | 48.6 µM |  |  | 
Active | CC1(C)S[C@@H]2/C(=C\C(=O)OC(c3ccccc3)c3ccccc3)C(=O)N2[C@H]1C(=O)OC(c1ccccc1)c1ccccc1 | 21.6 µM | 9.1 µM | 22.4 µM | 15.2 µM | Activity (A-375 [5]): 13%; Activity (A-375 [6]): 7.75%; Activity (A-375 [7]): Active; viability at 10 µM (A-375 [8]): 73.5%; Activity (A-375 [11]): 14.75%; Activity (A-375 [13]): 15.33%; Activity (A-375 [14]): 67.67%
Active | CCOC(=O)/C=C1/C(=O)N2[C@@H]1SC(C)(C)[C@@H]2C(=O)OC(c1ccccc1)c1ccccc1 | 11.2 µM | 7 µM | 15 µM | 25.1 µM | Activity (A-375 [5]): 12.5%; IC50 (OE19 [3]): 5.3 µM; Activity (A-375 [6]): 11.5%; Activity (A-375 [7]): Active; viability at 10 µM (A-375 [8]): 63%; Activity (A-375 [11]): 20.8%; Activity (A-375 [13]): 25.75%; Activity (A-375 [14]): 61.65%
 | CC1(C)S[C@@H]2/C(=C\C(=O)c3ccc4ccccc4c3)C(=O)N2[C@H]1C(=O)OC(c1ccccc1)c1ccccc1 | 19.5 µM | 36.5 µM |  |  | 
 | CC1(C)S[C@@H]2/C(=C\C(=O)c3ccc([N+](=O)[O-])cc3)C(=O)N2[C@H]1C(=O)OC(c1ccccc1)c1ccccc1 | 44.1 µM | 50.3 µM |  |  | 
 | CC1(C)S[C@@H]2/C(=C\C(=O)c3cc(C(F)(F)F)cc(C(F)(F)F)c3)C(=O)N2[C@H]1C(=O)OC(c1ccccc1)c1ccccc1 | 48.5 µM | 39.2 µM |  |  | 
 | CC1(C)S[C@@H]2/C(=C\C(=O)c3ccco3)C(=O)N2[C@H]1C(=O)OC(c1ccccc1)c1ccccc1 | 54.3 µM | 26 µM | 61.5 µM | 45.5 µM | 
 | CC1(C)[C@H](C(=O)OC(c2ccccc2)c2ccccc2)N2C(=O)/C(=C/C(=O)c3ccccc3)[C@H]2S1(=O)=O | 53.1 µM | 17.5 µM | 50.1 µM | 19.5 µM | 
52.9% | COC(=O)/C=C1\C[C@H]2SC(C)(C)[C@H](C(=O)OC(c3ccccc3)c3ccccc3)N2C1=O | 99.7 µM | > 100 µM |  |  | 
Active | CC1(C)S[C@@H]2/C(=C\C(=O)c3ccc(F)cc3)C(=O)N2[C@H]1C(=O)OC(c1ccccc1)c1ccccc1 | 12.1 µM | 17.8 µM | 25.2 µM | 11.2 µM | IC50 (OE19 [3]): 10.7 µM
 | CC1(C)S[C@@H]2/C(=C\C(=O)c3ccc(C(F)(F)F)cc3)C(=O)N2[C@H]1C(=O)OC(c1ccccc1)c1ccccc1 | 15.6 µM | 26.7 µM |  |  | 
 | CC1(C)S[C@@H]2/C(=C\C(=O)c3ccc(Br)cc3)C(=O)N2[C@H]1C(=O)OC(c1ccccc1)c1ccccc1 | 13.8 µM | 29.7 µM |  |  | 
 | COC(=O)/C=C1/C(=O)N2[C@@H]1SC(C)(C)[C@@H]2C(=O)OC(c1ccccc1)c1ccccc1 | 20.2 µM | 24.6 µM |  |  | 
 | CC1(C)[C@H](C(=O)OC(c2ccccc2)c2ccccc2)N2C(=O)/C(=C/C(=O)c3ccccc3)[C@H]2[S+]1[O-] (some centres undefined) | 23.7 µM | 4.5 µM | 92.4 µM | 65.5 µM | Activity (A-375 [6]): 4.17%; viability at 10 µM (A-375 [8]): 89.2%; Activity (A-375 [11]): 3%
